According to ChEMBL document CHEMBL4118249, “Discovery and Identification of Small Molecules as Methuosis Inducers with in Vivo Antitumor Activities” (J Med Chem, 2018):

What was measured:
Type in all cases: organism-based
Conditions in all cases: in vivo, 288 h
Mus musculus [1] = experiment: Toxicity in ICR mouse assessed as effect on AST level in serum at 20 mg/kg, iv administered once daily for 12 days
Method in brief: (§1)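 Healthy ICR mice dosed at 20 mg/kg for 12 days; normal tissues examined for vacuoles, body weight and blood chemistry assessed.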

Mus musculus [2] = experiment: Toxicity in ICR mouse assessed as effect on ALT level in serum at 20 mg/kg, iv administered once daily for 12 days; method in brief: as §1
Mus musculus [3] = experiment: Toxicity in ICR mouse assessed as body weight loss at 20 mg/kg, iv administered once daily for 12 days; method in brief: as §1
Mus musculus [4] = experiment: Induction of vacuolization in ICR mouse at 20 mg/kg, iv administered once daily for 12 days measured post last dose by H and E staining based light microscopic method; method in brief: as §1

Measured: Activity

Cc1ccc(NC(=O)c2cccc(C(F)(F)F)c2)cc1Nc1cc(-c2cccnc2)nc2[nH]ccc12.Cl
Non-Toxic: Mus musculus [1] | Mus musculus [2] | Mus musculus [3] | Mus musculus [4]
